Bioassay records as filed in PubChem.
ASAP1 inh: inhibitors of human ASAP1 ArfGAP activity, primary screen, biochemical, fluorescence polarization | Arf-GAP with SH3 domain, ANK repeat and PH domain-containing protein 1 (Homo sapiens), … | ASAP1-stimulated ARF1 GTP hydrolysis, GDP FP detection | inhibition, % at 16.5 µM | hit rate 0.19% among 360,000 | AID 624377, 2012; in the data active = inhibition above about 25%;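 also: 0% = vehicle with enzyme and substrate and 100% = no enzyme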
TDP2 inh: human TDP2 enzyme inhibitors, primary screen, biochemical, epi absorbance, recombinant enzyme | Tyrosyl-DNA phosphodiesterase 2 (Homo sapiens), O95551 | T5PNP hydrolysis, p-nitrophenol absorbance 415 nm | inhibition, % at 12.8 µM | hit rate 0.34% among 370,000 | AID 720702, 2013;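 active = inhibition above the mean of all tested compounds plus 3 SD, set per campaign, cut at about 25% in these data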;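 also: 0% = DMSO with enzyme and 100% = buffer with substrate but no TDP2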
Target sequence (O95551 whole entry, looked up): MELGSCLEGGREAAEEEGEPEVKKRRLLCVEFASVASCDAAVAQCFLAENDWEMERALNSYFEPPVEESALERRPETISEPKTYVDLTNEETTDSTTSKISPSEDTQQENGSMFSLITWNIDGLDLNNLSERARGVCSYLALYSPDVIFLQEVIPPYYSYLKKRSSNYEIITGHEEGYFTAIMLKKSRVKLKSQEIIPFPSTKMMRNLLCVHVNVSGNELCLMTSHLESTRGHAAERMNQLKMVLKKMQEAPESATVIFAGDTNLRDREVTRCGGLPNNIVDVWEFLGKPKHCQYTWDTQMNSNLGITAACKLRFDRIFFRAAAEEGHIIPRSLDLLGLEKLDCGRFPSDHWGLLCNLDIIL
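System: recombinant human TDP2 / Amount: 120 nM TDP2 per well / Also added: 5 mM T5PNP chromogenic substrate / Doses: 12.8 µM single point, 1% DMSO / Incubation: 2 h at 37 °C / Detection: p-Nitrophenol epi absorbance / Evaluation: % inhibition relative to enzyme-containing and enzyme-free wells / Repeats: singlicate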
ARFGAP1 inhibitor: inhibitors of rat ARFGAP1 GAP activity, primary screen, biochemical, fluorescence polarization, GDP tracer | ADP-ribosylation factor GTPase-activating protein 1 (Rattus norvegicus), Q62848 | Arfgap1-stimulated ARF1 GTP hydrolysis, GDP FP detection | inhibition, % at 16.5 µM | hit rate 0.26% among 360,000;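 active = inhibition above a per-plate limit, mean inhibition of low control wells plus 3 SD, cut at about 25% in these data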;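 also: 0% = DMSO wells with enzyme and 100% = wells lacking Arfgap1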
Target sequence (Q62848 1-136 limits assumed): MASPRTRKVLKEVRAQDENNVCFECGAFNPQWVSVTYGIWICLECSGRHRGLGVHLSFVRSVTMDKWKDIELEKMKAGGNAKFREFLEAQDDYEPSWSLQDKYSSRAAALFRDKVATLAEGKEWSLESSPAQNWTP
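Material: rat Arfgap1 catalytic domain, aa 1-136; also added: human ARF1(Δ1-17)-GTP substrate; compound dosing: one concentration, 16.5 µM, DMSO 1.26%; incubation: GTP hydrolysis reaction 2 h at 25 °C; measured by: Tracer-displacement fluorescence polarization with EDTA stop, 620/688 nm; evaluation: % inhibition from polarization; repeats: one replicate per compound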
LEDGF integ inh: blockers of LEDGF/p75-dependent integrase strand transfer – biochemical, TR-FRET, high throughput, primary screen; TR-FRET IN-LEDGF/p75 DNA integration, Eu/Cy5; inhibition, % at 3.7 µM; hit rate 0.64% among 370,000; AID 743269, 2014;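 active = inhibition above the screen-wide mean plus 3 SD, cut at about 13% in these data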;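 also: signal is the Cy5 over europium emission ratio at 671 and 618 nm; 0% = plate median of compound wells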
Casp6 inh: human caspase-6 inhibitors, primary screen, biochemical, VEID-R110 fluorescence, single point, set 2; purified caspase-6, Z-VEID-R110 cleavage fluorescence; inhibition, % at 12.5 µM; P55212; hit rate 0.53% among 350,000;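 active = mean inhibition across replicates at least about 35%, with every replicate also reaching that limit, limit read from the data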;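 also: 0% = median of neutral control wells and 100% = no fluorescence left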
Numbers without * were called inactive; ! = not confirmed by another sample. This is a sample that favours compounds with a hit; in the whole collection about 1.3% have one here.

What do the screens show for `COc1ccc(NC(=O)c2ccc3c(=O)n(CC4CCCO4)c(=S)[nH]c3c2)c(OC)c1` (stereo unspecified)?
ASAP1 inh: -5; TDP2 inh: 4; ARFGAP1 inhibitor: 4; LEDGF integ inh: 3; Casp6 inh: 1

Results for COC(=O)c1ccccc1CSc1nsc(/C=C/N(C)C)c1C#N ?
Casp6 inh: 37*

What do the screens show for `CCC(=O)c1cn(CC(=O)Nc2ccccc2F)c2ccccc12`?
ASAP1 inh: -3; TDP2 inh: 14; ARFGAP1 inhibitor: -14; LEDGF integ inh: 0; Casp6 inh: 0

How did CCC(=O)c1ccc(OCC(=O)OCC(=O)c2cc(C)n(C)c2C)cc1 do in these assays?
ASAP1 inh: -16; TDP2 inh: 17; ARFGAP1 inhibitor: 0; LEDGF integ inh: 2; Casp6 inh: 36*

How did COc1ccc(Cn2c(SCC(=O)NCc3ccco3)nc3ccsc3c2=O)cc1 do in these assays?
ASAP1 inh: -6; TDP2 inh: -9; ARFGAP1 inhibitor: -3; LEDGF integ inh: 21*

What do the screens show for `O=C(N/N=C/c1cn(Cc2ccccc2)c2ccccc12)c1cc(O)cc(O)c1`?
ASAP1 inh: 3; TDP2 inh: 1; ARFGAP1 inhibitor: 5; LEDGF integ inh: 7; Casp6 inh: 53*

Results for Cc1cccc(C)c1OCC(=O)N(Cc1cccs1)C1CCS(=O)(=O)C1 (stereo unspecified) ?
ASAP1 inh: 8; TDP2 inh: -3; ARFGAP1 inhibitor: 1; LEDGF integ inh: -5; Casp6 inh: -1

What do the screens show for `COc1ccccc1NS(=O)(=O)c1ccc(C(=O)NCC(c2ccccc2OC)N2CCCC2)cc1` (stereo unspecified)?
ASAP1 inh: -2; TDP2 inh: -8; ARFGAP1 inhibitor: -9; LEDGF integ inh: -3; Casp6 inh: 2

What do the screens show for `O=C(/C=C\c1ccco1)NC(=S)Nc1ccccc1O`?
ASAP1 inh: 8; TDP2 inh: 1; ARFGAP1 inhibitor: -15; LEDGF integ inh: 9; Casp6 inh: 49*

How did COC(=O)[C@]12C[C@H](CC(=O)NCC3CCCCC3)C(=O)N(Cc3ccco3)C1=C[C@H](COCc1ccccc1)O[C@@H]2C do in these assays?
TDP2 inh: 3; LEDGF integ inh: 7

Results for O=C(COC(=O)c1ccc([N+](=O)[O-])o1)Nc1ccc(F)cc1 ?
ASAP1 inh: 3; TDP2 inh: -5; ARFGAP1 inhibitor: -3; LEDGF integ inh: 0; Casp6 inh: 55*

Results for C#CCn1c(=NC(=O)c2sc3ccccc3c2Cl)sc2cc(S(N)(=O)=O)ccc21 ?
ASAP1 inh: 11; TDP2 inh: -1; ARFGAP1 inhibitor: 82*; LEDGF integ inh: -4

Results for O=C(O)c1cccc(Cn2c(Cl)c(/C=N/NC(=O)c3cc4ccccc4cc3O)sc2=O)c1 ?
ASAP1 inh: -5; TDP2 inh: 15; ARFGAP1 inhibitor: 0; LEDGF integ inh: 4; Casp6 inh: 42*

What do the screens show for `COc1ccc(/C=C/C(=O)NC2CC3CCC2C3)cc1` (stereo unspecified)?
ASAP1 inh: 6; TDP2 inh: 0; ARFGAP1 inhibitor: -3; LEDGF integ inh: -5; Casp6 inh: -1

How did COc1ccc(NC(=O)c2ccc(S(=O)(=O)C(F)F)cc2)c(OC)c1 do in these assays?
ASAP1 inh: 7; TDP2 inh: 2; ARFGAP1 inhibitor: -4; LEDGF integ inh: -1; Casp6 inh: -1

How did O=C(N[C@@H]1C[C@@H]2O[C@H](CO)CC[C@@H]2O[C@@H]1CCc1ccc(-c2cccnc2)cc1)c1cccc(F)c1 do in these assays?
Casp6 inh: 3

What do the screens show for `Cc1cccc(NC(=O)CSc2cc(C(=O)c3nccn3C)c3ccccc3n2)c1`?
ASAP1 inh: 3; TDP2 inh: 1; ARFGAP1 inhibitor: 7; LEDGF integ inh: 2; Casp6 inh: -1

What do the screens show for `CCOC(=O)c1ccc(NC(=O)C(=O)NCC2(c3ccc(OC)cc3)CCOCC2)cc1`?
ASAP1 inh: 5; TDP2 inh: -4; ARFGAP1 inhibitor: 4; LEDGF integ inh: 6; Casp6 inh: 1

Results for Cc1ccc(C)c(S(=O)(=O)Nc2ccc3oc(C)c(C(=O)O)c3c2)c1 ?
ASAP1 inh: -3; TDP2 inh: 3; ARFGAP1 inhibitor: 6; LEDGF integ inh: 9; Casp6 inh: 69*

Results for COc1ccc(OC)c(N(CC(=O)Nc2ccccc2)S(C)(=O)=O)c1 ?
ASAP1 inh: -11; TDP2 inh: 3; ARFGAP1 inhibitor: -5; LEDGF integ inh: 0; Casp6 inh: 37*

How did Nc1[nH]c(C(=O)c2ccccc2)c(-c2ccccc2Br)c1C(=O)NCc1ccc(-c2ccccc2)cc1 do in these assays?
ASAP1 inh: 8; TDP2 inh: 3; ARFGAP1 inhibitor: -1; LEDGF integ inh: -3; Casp6 inh: -5

How did C[C@H](CO)N1C[C@H](C)[C@H](CN(C)Cc2ccc(Oc3ccccc3)cc2)Oc2ccc(NS(=O)(=O)c3ccccc3)cc2CC1=O do in these assays?
Casp6 inh: 52*

What do the screens show for `C[C@@H]1CN([C@@H](C)CO)C(=O)c2cccc(NS(=O)(=O)c3cccs3)c2O[C@@H]1CN(C)S(=O)(=O)c1ccccc1`?
Casp6 inh: 37*

How did O=C1NN(c2ccccc2)C(=O)/C1=C/c1ccc(-c2ccc(Cl)c(C(=O)O)c2)o1 do in these assays?
ASAP1 inh: -7; TDP2 inh: -7; ARFGAP1 inhibitor: -13; LEDGF integ inh: 5; Casp6 inh: 55*

How did S=C(NCc1ccncc1)Nc1ccc(Cl)c(Cl)c1 do in these assays?
ASAP1 inh: 23; TDP2 inh: -3; ARFGAP1 inhibitor: 5; LEDGF integ inh: 1

How did O=C(NC(=S)N1CCN(C/C=C/c2ccccc2)CC1)c1c(F)cccc1F do in these assays?
ASAP1 inh: -5; TDP2 inh: -6; ARFGAP1 inhibitor: 2; LEDGF integ inh: -1; Casp6 inh: 1

How did CCOC(=O)c1cc(-c2ccc(N3CCOCC3)cc2)nn1-c1ccccc1C(=O)O do in these assays?
ASAP1 inh: -11; TDP2 inh: -1; ARFGAP1 inhibitor: -5; LEDGF integ inh: 0; Casp6 inh: 40*

How did Oc1ccc(/C=N/Nc2cc(N3CCCC3)nc(N3CCCC3)n2)cc1O do in these assays?
ASAP1 inh: 11; TDP2 inh: -4; ARFGAP1 inhibitor: 2; LEDGF integ inh: 33*; Casp6 inh: 17

How did CCCOCn1cc(F)c(=O)[nH]c1=O do in these assays?
ASAP1 inh: -2; TDP2 inh: 2; ARFGAP1 inhibitor: -7; LEDGF integ inh: -2
